LEDGF integ inh: blocks HIV-1 LEDGF/p75-dependent DNA integration; TR-FRET IN-LEDGF/p75 DNA integration, Eu/Cy5; 370,000 compounds, 0.64% hits; inhibition, % at 3.7 µM; AID 743269;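 active = inhibition above the screen-wide mean plus 3 SD, cut at about 13% in these data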;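 note: signal is the Cy5 over europium emission ratio at 671 and 618 nm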
UHRF1 MBD2 ctr: human UHRF1 methylated DNA binding inhibitors; inhibition, % at 4.4 µM; 370,000 compounds, 0.75% hits; UHRF1 binding to methylated oligo, TR-FRET; AID 687016; Q96T88; in the data active = inhibition above about 21%;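 note: UHRF1 SRA domain binding a hemimethylated CpG hairpin DNA probe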
Casp6 inh: inhibitors of human caspase-6. purified caspase-6, Z-VEID-R110 cleavage fluorescence. inhibition, % at 12.5 µM. 350,000 compounds, 0.53% hits;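 active = mean inhibition across replicates at least about 35%, with every replicate also reaching that limit, limit read from the data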
Target sequence (P55212 24-179 limits assumed): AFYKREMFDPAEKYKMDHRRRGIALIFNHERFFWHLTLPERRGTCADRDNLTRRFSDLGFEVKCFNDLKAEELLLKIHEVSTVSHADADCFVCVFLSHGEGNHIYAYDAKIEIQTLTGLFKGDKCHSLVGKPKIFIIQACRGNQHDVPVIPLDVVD
Target sequence (P55212 194-293 limits assumed): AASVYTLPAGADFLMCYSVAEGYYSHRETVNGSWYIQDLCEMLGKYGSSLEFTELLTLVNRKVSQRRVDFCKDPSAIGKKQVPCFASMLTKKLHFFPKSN
MBD2 DNA inh: MBD2-methylated oligo binding inhibition. inhibition, % at 4.4 µM. TR-FRET, MBD2 binding to methylated oligonucleotide. 370,000 compounds, 0.31% hits. AID 686964; in the data active = inhibition above about 13%
NSD2 HMT inh: inhibitors of human histone methyltransferase NSD2; O96028; NSD2 peptide methylation, AlphaScreen, 120 min; inhibition, % at 12.5 µM; 310,000 compounds, 0.54% hits; AID 743445; in the data active = inhibition above about 50%
TDP2 absorb: TDP2 (human) inhibition, absorbance primary screen; inhibition, % at 12.8 µM; 370,000 compounds, 0.34% hits; O95551; recombinant TDP2, T5PNP hydrolysis, p-nitrophenol absorbance 415 nm;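 active = inhibition above the mean of all tested compounds plus 3 SD, set per campaign, cut at about 25% in these data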
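System – recombinant human TDP2 · Quantity – TDP2 enzyme at 120 nM final · Doses – single concentration, 12.8 µM nominal, with 1% DMSO · Incubation – 2 h at 37 °C · Measured by – epi absorbance of p-nitrophenol freed from T5PNP by hydrolysis · Read-out – % inhibition relative to enzyme-containing and enzyme-free wells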
Alpha artifact: interferes with AlphaScreen signal, flagging NSD2 false positives; shares compounds with NSD2 HMT inh; AlphaScreen artifact counterscreen, preloaded methylated H4 peptide; AC35, µM (top dose mostly 10 µM); 1,500 compounds, 9.4% hits; AID 1053174; call rule not given here
Of the large screens only hits and unclear results are named; the others gave an inactive call (follow-up assays come after a bar, where shown). Compounds with a hit are over-represented: about 1.9% of the library has one in this group of screens.

COc1ccc(-c2ccc3n(c2=O)C[C@H]2[C@H](CO)[C@@H](C(=O)O)[C@@H]3N2C(=O)c2ccccc2F)cc1	none (no result: LEDGF integ inh, UHRF1 MBD2 ctr, MBD2 DNA inh, NSD2 HMT inh, TDP2 absorb)
CCOc1cc(/C=C2\C(=O)NC(=O)N(CCc3ccc(F)cc3)C2=O)ccc1O	NSD2 HMT inh 53.5 | Alpha artifact inactive
O=C1CNC[C@H]2[C@@H](c3ccc(Br)cc3)[C@@H](CO)N12	none (no result: LEDGF integ inh, UHRF1 MBD2 ctr, MBD2 DNA inh, NSD2 HMT inh, TDP2 absorb)
CN1CCN(c2ccc(N)cc2Cl)CC1	NSD2 HMT inh 77.0 | Alpha artifact inactive
C/C=C/c1ccc([C@@H]2[C@@H](CO)N3CCCCN(C(=O)Cc4cccnc4)C[C@@H]23)cc1	none (no result: LEDGF integ inh, UHRF1 MBD2 ctr, MBD2 DNA inh, NSD2 HMT inh, TDP2 absorb)
CN1CCN(c2ccc(Cl)cc2N)CC1	none
Cc1ccc(N2C(=O)NC(=O)/C(=C/c3ccc(OC(=O)c4cccs4)cc3)C2=O)cc1	NSD2 HMT inh 127.4 (no result: Casp6 inh) | Alpha artifact inactive
O=C1CNC[C@@H]2[C@H](c3ccc(Br)cc3)[C@@H](CO)N12	none (no result: LEDGF integ inh, UHRF1 MBD2 ctr, MBD2 DNA inh, NSD2 HMT inh, TDP2 absorb)
COCCCNC(=O)c1c(NC(=O)c2ccco2)n(Cc2ccccc2)c2nc3ccccc3nc12	NSD2 HMT inh 105.6 (no result: Casp6 inh) | Alpha artifact inactive
COC(=O)[C@H]1[C@H](CO)[C@H]2Cn3c(ccc(-c4ccc(F)cc4)c3=O)[C@@H]1N2C(C)=O	none (no result: LEDGF integ inh, UHRF1 MBD2 ctr, MBD2 DNA inh, NSD2 HMT inh, TDP2 absorb)
Nc1c(C(=O)NC2CCCC2)c2nc3ccccc3nc2n1CC1CCCO1 (stereo not given)	NSD2 HMT inh 81.7 (no result: Casp6 inh) | Alpha artifact inactive
COCCNC(=O)c1c(NC(=O)c2ccc(Br)o2)n(Cc2ccccc2)c2nc3ccccc3nc12	none (no result: Casp6 inh)
C/C=C/c1ccc(C2[C@@H]3CN(C(=O)C4CC4)C[C@H]2N3)cc1 (stereo not given in full)	none (no result: LEDGF integ inh, UHRF1 MBD2 ctr, MBD2 DNA inh, NSD2 HMT inh, TDP2 absorb)
COC1C(O)C(C)OC(OC2C(Oc3cccc4c(O)c5c(=O)oc6ccc(C)c7c(=O)oc(c34)c5c67)OC(C)C(O)C2O)C1O (stereo not given)	NSD2 HMT inh 66.1 | Alpha artifact inactive
CCOC(=O)[C@@H]1[C@@H]2NC(=O)N(C)[C@@]1(C)Oc1ccccc12	none (no result: LEDGF integ inh, UHRF1 MBD2 ctr, MBD2 DNA inh, NSD2 HMT inh, TDP2 absorb)

High-throughput results deposited in PubChem BioAssay by several laboratories.
